Hits are enriched below; roughly 2.3% of the tested compounds scored in any of these assays.
TRPC4 PAM = TRPC4 (mouse) allosteric potentiation; Q9QUQ5; B-score at 10 µM; HEK293 TRPC4beta/mu-opioid, DAMGO EC20, Fluo-4 Ca2+ flux; active compounds read high; actives 0.42% (n = 310,000);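 active = B-score of calcium response area above 5 SD of library B-scores, with initial fluorescence ratio within 5 SD of library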;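 also: B-score of integrated fluorescence ratio over time as area under calcium response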
Target sequence (Q9QUQ5 whole entry, looked up): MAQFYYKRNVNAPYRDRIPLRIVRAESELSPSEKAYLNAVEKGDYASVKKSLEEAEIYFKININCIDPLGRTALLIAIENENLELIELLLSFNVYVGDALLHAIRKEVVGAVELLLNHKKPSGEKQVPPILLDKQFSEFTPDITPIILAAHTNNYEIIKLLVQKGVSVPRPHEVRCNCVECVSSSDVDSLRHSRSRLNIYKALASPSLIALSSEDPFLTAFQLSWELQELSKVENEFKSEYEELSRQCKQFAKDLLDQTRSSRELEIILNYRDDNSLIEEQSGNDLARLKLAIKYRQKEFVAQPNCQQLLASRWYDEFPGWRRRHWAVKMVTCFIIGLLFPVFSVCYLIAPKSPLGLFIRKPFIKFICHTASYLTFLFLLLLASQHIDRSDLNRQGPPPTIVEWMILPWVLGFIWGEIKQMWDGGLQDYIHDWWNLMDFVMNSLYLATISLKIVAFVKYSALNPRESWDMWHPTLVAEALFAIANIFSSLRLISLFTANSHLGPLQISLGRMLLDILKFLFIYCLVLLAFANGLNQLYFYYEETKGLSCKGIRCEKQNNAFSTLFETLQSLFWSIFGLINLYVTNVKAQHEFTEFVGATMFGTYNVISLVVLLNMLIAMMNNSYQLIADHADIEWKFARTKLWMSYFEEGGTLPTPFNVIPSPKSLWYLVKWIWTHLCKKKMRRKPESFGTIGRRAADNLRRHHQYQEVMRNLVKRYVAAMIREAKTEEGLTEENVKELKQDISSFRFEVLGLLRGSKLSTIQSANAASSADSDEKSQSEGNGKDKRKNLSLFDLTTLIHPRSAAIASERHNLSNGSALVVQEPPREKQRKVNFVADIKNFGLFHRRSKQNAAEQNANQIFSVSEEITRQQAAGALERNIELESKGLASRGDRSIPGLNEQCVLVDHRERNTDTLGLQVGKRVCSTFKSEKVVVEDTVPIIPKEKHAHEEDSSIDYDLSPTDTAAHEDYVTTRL
TRPC6 act = activators of mouse TRPC6 channel; B-score at 10 µM; HEK293-TRPC6 membrane potential dye fluorescence; active compounds read high; AID 2550; Q61143; actives 0.13% (n = 310,000);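 active = B-score of the integrated fluorescence ratio above library mean plus 3 SD, and starting fluorescence ratio within library mean plus 5 SD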;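 also: higher score means more depolarization so channel activation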
TRPC4 agonist = opens the mouse TRPC4 cation channel; Q9QUQ5; HEK293 TRPC4beta/mu-opioid, Fluo4 calcium fluorescence; active compounds read high; B-score at 10 µM; actives 0.49% (n = 310,000); AID 2237;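 active = B-score above 5 SD of library B-scores, and initial fluorescence ratio not above library mean plus 5 SD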;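 also: positive B-score marks a calcium rise read as TRPC4 activation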
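system = HEK293 cells stably co-expressing mouse TRPC4beta and mu-opioid receptor | schedule = Fluo4 dye loading 45 min at room temperature, 110 s recording | measure = B-scored integrated calcium fluorescence ratio | signal = Fluo4 calcium-sensitive dye fluorescence, kinetic, 1 Hz baseline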
TRPC4 inh = blocks the mouse TRPC4 cation channel. Q9QUQ5. HEK293 TRPC4beta/mu-opioid, DAMGO-evoked Fluo4 calcium flux; active compounds read low. B-score at 10 µM. actives 0.39% (n = 300,000). AID 2247;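 active = B-score over 3 SD under the library average, no early fluorescence shift, positive overall ratio signal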
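test system = HEK293 cells with stable TRPC4beta plus mu-opioid receptor expression | detection = Fluo4 Ca2+ flux fluorescence | read-out = integrated fluorescence ratio relative to baseline, converted to per-well B score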
TRPC6 inhibitor = inhibitors of mouse TRPC6 channel; B-score at 10 µM; Q61143; actives 1.1% (n = 310,000); AID 2553; HEK293-TRPC6, membrane potential dye, ACh-evoked depolarization; active compounds read low;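 active = B-score under library mean minus 3 SD, initial fluorescence not abnormally high, positive integrated signal ratio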;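 also: B-score derived from integrated fluorescence ratio over the kinetic read; more negative B-score means stronger inhibition of depolarization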
Starred values were filed as active, the others as inactive; i = inactive.

SMILES	TRPC4 PAM	TRPC6 act	TRPC4 agonist	TRPC4 inh	TRPC6 inhibitor
CS(=O)(=O)Nc1ccc(C2=NN(S(=O)(=O)c3ccc(F)cc3)C(c3ccco3)C2)cc1 (stereo not given)	i	i	i	i	i
CN1CCN(NC(=O)c2ccc(Cl)c([N+](=O)[O-])c2)CC1	i	i	44*	i	i
CC1=CC(=O)C(C(C)C)=C/C1=N/OS(=O)(=O)c1ccccc1	21*	i	i	i	i
CC(=O)/C(C(=N)N1CCN(Cc2ccccc2)CC1)=C(\C)O	i	i	i	i	i
Cc1[nH]c2ccccc2c1C(c1ccncc1)N1CCN(c2ccccn2)CC1 (stereo not given)	i	i	49*	i	i
CC(C)(C)c1ccc(-c2nnc3sc(-c4ccccn4)nn23)cc1	85*	i	i	i	i
CCCCN(CCCNC(=O)c1ccc(CS(=O)(=O)c2c(Cl)cccc2Cl)o1)Cc1ccccc1	i	i	i	i	i
CC(=O)c1ccc(N2CCN(c3ccc(S(=O)(=O)NCCCN(C)C)cc3[N+](=O)[O-])CC2)cc1	26*	i	i	i	i
CCOC(=O)C1CCN(C2CCN(C(=O)c3oc4c(C)c(C)ccc4c3C)CC2)CC1	i	i	i	-6*	i
O=C(c1ccc(S(=O)(=O)N2CCCCC2)cc1)N(c1ccccn1)C1CCCCC1	i	i	i	i	i
COc1ccc(-c2cn(-c3ccccc3)nc2C(=O)O)cc1OC	i	i	i	i	i
CC(C)C(=O)Nc1nnc(SCC(=O)NC2CCCC2)s1	i	i	i	i	i
CCCn1nc(C(=O)NC2CCCc3ccccc32)c2ccccc2c1=O (stereo not given)	23*	i	i	i	i
O=C(NCc1ccco1)C(c1cccs1)N(C(=O)C1COc2ccccc2O1)c1cccc(O)c1 (stereo not given)	i	i	i	i	i
COC(=O)[C@@]12CCCN1[C@H](c1ccc(-c3ccccc3)cc1)[C@H]1C(=O)N(C)C(=O)[C@H]12	i	i	i	i	i
Cc1cc(C)c(C)c(OCCN2CCOCC2)c1	10*	i	i	i	i
CN(C)c1nc(Nc2ccccc2)nc(N(C)C)n1	i	i	i	i	i
Cc1c(C)n(CCN(C)C)c2ncnc(NCc3ccccc3)c12	i	i	i	i	i
N#Cc1ccc(NC(=O)Nc2ccc(Cl)cc2)cc1	i	i	i	i	i
COc1ccccc1N1CCN(C(=O)c2ccc3c(c2)NC(=O)C(CSCc2ccccc2C)N3)CC1 (stereo not given)	i	i	i	i	-8.77*
CCN(C(=O)COC(=O)/C(C#N)=C/c1ccc(OC)cc1)C1CCS(=O)(=O)C1 (stereo not given)	i	i	i	i	i
CCCCN(CC)CCCNC(=O)c1ccc(CS(=O)(=O)c2c(Cl)cccc2Cl)o1	i	i	62*	i	i
Fc1ccc(CNC2CCN(Cc3ccccc3)CC2)cc1	i	i	i	i	i
COc1ccc(C[C@H]2CN3C(=NC[C@@H]3Cc3ccccc3)N2CCNC(=O)c2ccc(C)c(Br)c2)cc1	i	i	48*	i	i
CCN(CC)CCN(C(=O)C1=COCCO1)c1nc2ccc(C)cc2s1	i	i	i	i	i
SMILES	TRPC4 PAM	TRPC6 act	TRPC4 agonist	TRPC4 inh	TRPC6 inhibitor
N=c1c2c(-c3ccccc3)c(-c3ccccc3)n(Cc3ccccc3)c2ncn1CCCn1ccnc1	i	i	i	i	-6.57*
Cc1cc(NCCO)c2ccccc2n1	i	i	i	i	i
CN1CCN(S(=O)(=O)c2ccc(Oc3cccc(C(F)(F)F)c3)nc2)CC1	i	i	i	i	i
CC(C)Cc1nc(N2CCN(C(=O)C(C)C)CC2)c(C#N)c2c1CCC2	25*	i	i	i	i
Oc1c(C=Nc2ccccc2Cl)[nH]c2ccccc12	i	i	i	i	i
CCOC(=O)C1CCCN(Cc2ccc(OC)c(OCc3ccccc3)c2)C1 (stereo not given)	i	i	i	i	i

Source: PubChem
